The source made the active and inactive calls. The rule behind the calls is not given here. Bounds are passed on as bounds.

For data set [1], the system named is Lymphocyte. In words: Cytotoxicity against FRDA patient-derived lymphocyte at 0.25 to 2.5 uM incubated for 24 to 48 hrs by flow cytometry analysis. It is filed as cell-based. The following applies: human, dose 0.25-2.5 µM, time 24-48 hrs. The method in brief:
(§1)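 FRDA lymphocytes kept 24 h in glucose-free medium with galactose to force reliance on mitochondrial ATP. Viability by flow cytometry with dual staining, calcein-AM for live and ethidium homodimer-1 for dead cells. Percent live cells taken from a two-dimensional color density dot plot. Duplicates run in two independent experiments.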

The nature of data set [2]: Inhibition of erastin-induced cell death in FRDA patient-derived fibroblast assessed as depletion of cellular ATP incubated for 12 hrs followed by erastin stimulation and measured after by luciferase-linked ATPase enzymatic assay. It is filed as functional, tissue-based. Particulars: Homo sapiens. The method in brief:
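Primary FRDA patient fibroblasts treated with compound, then challenged with erastin (cystine-glutamate exchange inhibitor, GSH depletion). Cell death read as depletion of cellular ATP by a luciferase-linked kit assay.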

Data set [3] deals with Lymphocyte. The data set can be described thus: Induction of ATP production in FRDA patient-derived lymphocyte at 0.1 to 0.5 uM incubated for 24 hrs by luciferase-linked ATPase enzymatic assay. In kind it is functional, tissue-based. Particulars: Homo sapiens, dose microM 0.1-0.5, time 24.0 hrs. The procedure, abridged: (§2)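 Total cellular ATP in cultured FRDA lymphocytes after 24 h with compound in glucose-free medium with 25 mM galactose, to force OXPHOS dependence. Tested range 100 nM–2.5 μM. Expressed as percent of total ATP relative to untreated control.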

Data set [4] has as its system Lymphocyte. The data set can be described thus: Anti-ferroptotic activity in FRDA patient-derived Lymphocyte assessed as reduction in RSL3-induced lipid peroxidation incubated for overnight followed by RSL3 stimulation and measured after 90 mins by FACS analysis. In kind it is functional, cell-based. Particulars: Homo sapiens, 1.5 h. The procedure, abridged: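 FRDA patient lymphocytes pretreated with a range of concentrations, then challenged with RSL3 (GPX4 inhibitor) at 2 μM; lipid peroxidation read with the C11-BODIPY581/591 fluorescent probe. EC50 taken from dose–response curves by nonlinear regression fit.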
A general note: Flow cytometry measures light scatter and fluorescence of single cells or particles in a stream.

The subject of data set [5] is Lymphocyte. The data set can be described thus: Induction of ATP production in FRDA patient-derived lymphocyte at 2.5 uM incubated for 24 hrs by luciferase-linked ATPase enzymatic assay. Particulars: Homo sapiens. In kind it is functional, tissue-based. The procedure, abridged:
as §2

In data set [6] the test system is Lymphocyte. In words: Cytotoxicity against FRDA patient-derived lymphocyte at 2.5 uM incubated for 24 to 48 hrs by flow cytometry analysis. The following applies: human, time 24-48 hrs. It is filed as cell-based. The procedure, abridged: as §1
Data set [7] concerns Lymphocyte. The data set can be described thus: Induction of mitochondria membrane potential depolarization in FRDA patient-derived lymphocyte at 2.5 uM incubated for 16 hrs by JC-1 probe based flow cytometry analysis. In kind it is functional. The following applies: Homo sapiens. The method in brief:
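Mitochondrial inner membrane potential in FRDA lymphocytes measured by flow cytometry with the ratiometric probe JC-1. Percent of cells with intact Δψm taken from a two-dimensional color density dot plot. Duplicates run in two independent runs.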

Data set [8] relates to Lymphocyte. The data set can be described thus: Induction of ATP production in FRDA patient-derived lymphocyte at 0.1 uM incubated for 24 hrs by luciferase-linked ATPase enzymatic assay. In kind it is functional, tissue-based. The following applies: Homo sapiens. The procedure, abridged: as §2
Data set [9] deals with Lymphocyte. The data set can be described thus: Induction of ATP production in FRDA patient-derived lymphocyte incubated for 24 hrs by luciferase-linked ATPase enzymatic assay. In kind it is functional, tissue-based. Particulars: Homo sapiens, dose microM 0.25-2.5, time 24.0 hrs. The method in brief:
as §2

A further data set relates to HepG2. In words: Inhibition of ferroptosis in human HepG2 cells assessed as increase in pAMPK/AMPK ratio at 1 uM incubated for 24 hrs by Western blot analysis. In kind it is functional, cell-based. The method in brief:
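HepG2 cells treated with or without compound. AMPK, p-AMPK and β-actin (loading control) detected by Western blot and quantified as p-AMPK/AMPK ratio. Triplicate experiments, mean ± SEM.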

The subject of data set [10] is Lymphocyte. In words: Induction of ATP production in FRDA patient-derived lymphocyte at 0.1 to 2.5 uM incubated for 24 hrs by luciferase-linked ATPase enzymatic assay. In kind it is functional, tissue-based. Particulars: Homo sapiens, dose microM 0.1-2.5, time 24.0 hrs. The procedure, abridged:
as §2

Data set [11] relates to Lymphocyte. The data set can be described thus: Induction of ATP production in FRDA patient-derived lymphocyte at 0.1 and 0.25 uM incubated for 24 hrs by luciferase-linked ATPase enzymatic assay. It is filed as functional, tissue-based. Particulars: Homo sapiens, dose microM 0.1-0.25, time 24.0 hrs. The method in brief:
as §2

By EC50 is commonly meant the midpoint of the concentration-response curve. Consider `CCCCCCCCCCCCCCCCc1cc2nc3ccc(N(C)C)cc3sc-2cc1=O`, for which the Activity entry with Lymphocyte [1] is given as “Non-Toxic”. The EC50 in data set [2] is 0.022 µM; with Lymphocyte [4], 0.025 µM. Further, in the data set on Lymphocyte [3], the result was Active. Besides, the result in the data set with Lymphocyte [5] was inactive.

Consider `CCCCCCCCCc1cc2nc3ccc(N(C)C)cc3sc-2cc1=O`, for which the Activity entry with Lymphocyte [6] is listed as “Toxic”. The figures for the EC50 (in data set [2]; with Lymphocyte [4]) were 0.011 µM and 0.012 µM, respectively. The result in the data set with Lymphocyte [7] and with Lymphocyte [8] was Active.

As for `CN(C)c1ccc2nc3ccc(=[N+](C)C)cc-3sc2c1`, the outcome with Lymphocyte [9] was inactive. For the same compound, the outcome with Lymphocyte [7] and with Lymphocyte [8] was Active. The “pAMPK/AMPK ratio increase (active/not active)” value in the data set with HepG2 was “inactive”.

For `CCCCCCCCCCCCc1cc2nc3ccc(N(C)C)cc3sc-2cc1=O`, the Activity result with Lymphocyte [1] is “Non-Toxic”. Further, the EC50 in data set [2] came to 0.015 µM; with Lymphocyte [4], 0.016 µM. Besides, the outcome with Lymphocyte [3] and in the data set on Lymphocyte [7] was Active. Besides, the result in the data set with Lymphocyte [5] was inactive.

Turning to `CN(C)c1ccc2nc3ccc(N(C)C)cc3[s+]c2c1.[Cl-]` [METHYLENE BLUE ANHYDROUS], the Activity result in the data set with Lymphocyte [6] is “Toxic”. Also, the figures for the 50% effective concentration (EC50) (in data set [2]; with Lymphocyte [4]) were 0.043 µM and 0.088 µM, respectively.

In the case of `CCCCCCCCCCCCc1cc2nc3ccc(N(C)C)cc3sc-2cc1=[N+](C)C.[I-]`, the Activity result with Lymphocyte [6] was “Toxic”. Moreover, the concentration for a half-maximal effect (EC50) in data set [2] is 0.035 µM; with Lymphocyte [4] it was 0.054 µM. Moreover, the result in the data set with Lymphocyte [7] was Active.

Take `CCCCCCCCc1cc2nc3ccc(N(C)C)cc3sc-2cc1=O`: the Activity entry in the data set on Lymphocyte [6] is reported as “Toxic”. Further, the EC50 in [2] was 0.015 µM; with Lymphocyte [4], 0.014 µM. Besides, the outcome in the data set with Lymphocyte [7] and in the data set on Lymphocyte [8] was Active.

On to `CCCCCCCCc1cc2nc3ccc(N(C)C)cc3sc-2cc1=[N+](C)C.[I-]`, for which the Activity result in the data set on Lymphocyte [6] is “Toxic”. The concentration giving a half-maximal response (EC50) in data set [2] came out at 0.039 µM; in the data set on Lymphocyte [4] it was 0.076 µM. The outcome in the data set on Lymphocyte [10] was inactive. Moreover, the result in the data set on Lymphocyte [7] was Active.

On to `CCCCCCCCCc1cc2nc3ccc(N(C)C)cc3sc-2cc1=[N+](C)C.[I-]`, for which the Activity entry in the data set on Lymphocyte [6] is listed as “Toxic”. In addition, the EC50 in [2] was found to be 0.037 µM; with Lymphocyte [4] it was 0.053 µM. For the same compound, the result with Lymphocyte [10] was inactive. Besides, the outcome with Lymphocyte [7] was Active.

As to `CCCCCCCCCCc1cc2nc3ccc(N(C)C)cc3sc-2cc1=O`, in the data set with Lymphocyte [6], the Activity result is “Toxic”. Further, the EC50 in data set [2] is 0.01 µM; with Lymphocyte [4], 0.009 µM. The outcome with Lymphocyte [7] and in the data set on Lymphocyte [8] was Active. For the same compound, the “pAMPK/AMPK ratio increase (active/not active)” value with HepG2 is “Active”.

Take `CN(C)c1ccc2nc3ccc(=O)cc-3sc2c1`: the half-maximal effective concentration (EC50) in [2] is 0.027 µM; in the data set on Lymphocyte [4] it was 0.026 µM. Moreover, the outcome in the data set on Lymphocyte [7] was Active. The “pAMPK/AMPK ratio increase (active/not active)” value in the data set with HepG2 is “Active”.

Consider `Clc1cccc(CNC2=Nc3ccccc3NC23CCNCC3)c1`, for which the 50% effective concentration (EC50) (in data set [2]; in the data set on Lymphocyte [4]) was 0.022 µM throughout.

Regarding `CCCCCCCCCCCCCCCCc1cc2nc3ccc(N(C)C)cc3sc-2cc1=[N+](C)C.[I-]`, the Activity entry in the data set on Lymphocyte [1] is on record as “Non-Toxic”. Also, in the data set with Lymphocyte [11], the result was Active. In addition, the EC50 was 0.055 µM in data set [2] and 0.07 µM with Lymphocyte [4]. Besides, in the data set with Lymphocyte [5], the outcome was inactive.

On to `CC(=O)N1c2ccc(N(C)C)cc2Sc2cc(N(C)C)ccc21`, for which the concentration giving a half-maximal response (EC50) with Lymphocyte [4] was more than 2.5 µM.

As to `Cc1c(C)c2c(c(C)c1O)CC[C@@](C)(CCC[C@H](C)CCC[C@H](C)CCCC(C)C)O2` [ALPHA-TOCOPHEROL], the concentration for a half-maximal effect (EC50) (in data set [2]; in the data set on Lymphocyte [4]) was more than 0.5 µM in each case.

With `CCOC(=O)c1ccc(NC2CCCCC2)c(N)c1`, the half-maximal effective concentration (EC50) was 0.033 µM in data set [2] and 0.048 µM with Lymphocyte [4].

For `CCCCCCCCCCc1cc2nc3ccc(N(C)C)cc3sc-2cc1=[N+](C)C.[I-]`, the Activity result in the data set with Lymphocyte [6] was “Toxic”. In addition, the EC50 in data set [2] came out at 0.029 µM; in the data set with Lymphocyte [4], 0.038 µM. Moreover, the outcome in the data set on Lymphocyte [10] was inactive. The outcome in the data set on Lymphocyte [7] was Active. The “pAMPK/AMPK ratio increase (active/not active)” value with HepG2 was “Active”.

Source of the values: ChEMBL document CHEMBL4725467, “Antiferroptotic Activity of Phenothiazine Analogues: A Novel Therapeutic Strategy for Oxidative Stress Related Disease” (ACS Med Chem Lett, 2020).
